Screens from PubChem BioAssay.
Shown are actives, neighbours in structure and some others; about 2.3% of the full set was active somewhere.
V1aR counter: agonists of human V1a receptor, primary screen, counter-screen for OXTR agonist project, fluorescence, CHO-V1R cells. Fluo-8 calcium fluorescence, agonist mode; 0% DMSO, 100% 3 nM vasopressin. activation, % at 3 µM. 320,000 tested, 0.25% active;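 active = activation above the mean activation of all tested compounds plus 3 SD, per screening run, cut at about 20% in these data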;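 also: signal is peak over basal fluorescence ratio across a 100 second FLIPR read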
TAAR1 antagonist: human TAAR1 antagonists, primary screen, Fluo-8 calcium fluorescence, CHO RD-HGA16 cells | Trace amine-associated receptor 1 (Homo sapiens), Q96RJ0 | antagonist | inhibition, % at 3 µM | 360,000 tested, 1.5% active;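 active = inhibition above a per-plate cutoff, the mean inhibition of test compounds on that plate plus 3 SD, cut at about 49% in these data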;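 also: 0% = DMSO plus EC80 beta-PEA response and 100% = DMSO alone without agonist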
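Test system: hTAAR1-expressing CHO RD-HGA16 cells, Gα16-coupled; Probe or stimulus: EC80 β-phenethylamine stimulus; Compound dosing: single nominal final test compound concentration of 3 µM; Timing: 140 s kinetic read after compound, 140 s after agonist; Signal: Fluo-8 calcium-sensitive fluorescence; Measure: % inhibition of agonist calcium response; Controls: DMSO and EC80 PEA controls.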
OXTR potentiator: human OXTR potentiators, primary screen, fluorescence, CHO-OTR cells, Fluo-8 calcium | activation, % at 3 µM | AID 2445, 2010 | 320,000 tested, 0.061% active | Fluo-8 calcium fluorescence, potentiator mode; 0% = oxytocin EC15, 100% = EC100 | Oxytocin receptor (Homo sapiens), P30559;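 active = activation above that plate's cutoff, the mean activation of tested compounds plus 3 SD, cut at about 6.6% in these data, passing the limit was not always enough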;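 also: 100% uses oxytocin at 75 nM as the full agonist control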
Target sequence (P30559 whole entry, looked up): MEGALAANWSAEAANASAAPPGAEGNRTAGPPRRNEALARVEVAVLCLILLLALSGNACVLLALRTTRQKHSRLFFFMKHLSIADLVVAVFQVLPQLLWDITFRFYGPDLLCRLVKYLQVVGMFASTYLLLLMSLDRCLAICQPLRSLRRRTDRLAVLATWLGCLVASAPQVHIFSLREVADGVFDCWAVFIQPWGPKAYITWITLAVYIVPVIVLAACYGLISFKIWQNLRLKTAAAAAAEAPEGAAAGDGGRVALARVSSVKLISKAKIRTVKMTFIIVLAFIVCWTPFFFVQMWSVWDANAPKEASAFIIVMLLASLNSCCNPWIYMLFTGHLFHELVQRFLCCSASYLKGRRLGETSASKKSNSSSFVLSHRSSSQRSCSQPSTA
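Assay system: CHO cell line stably expressing human OTR | Also added: Oxytocin at about EC15, sub-maximal agonist stimulus | Times: Compound 6 min at room temperature before oxytocin, 100 s read | Measured by: Fluo-8 intracellular calcium fluorescence, ex 470-495, em 515-575 nm | Controls: EC15 oxytocin alone as 0%, 75 nM oxytocin as 100%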
OXTR ag: human OXTR agonists, primary screen, fluorescence, CHO-OTR cells, Fluo-8 calcium. Oxytocin receptor (Homo sapiens), P30559. Fluo-8 calcium fluorescence; normalized: DMSO 0%, oxytocin 100%. activation, % at 3 µM. 320,000 tested, 0.32% active. AID 2435, 2010;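 active = activation above the mean of all tested compounds plus 3 SD, cutoff set per screening run, cut at about 20% in these data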;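 also: peak over basal fluorescence ratio from a 100 s FLIPR kinetic read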
TAAR1 agonist: human TAAR1 agonists, primary screen, Fluo-8 calcium fluorescence, CHO RD-HGA16 cells. vehicle wells 0%, saturating PEA agonist 100%. 360,000 tested, 0.99% active. AID 624467, 2012. activation, % at 3 µM;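 active = activation above the mean activation of all test compounds in the run plus 3 SD, cut at about 38% in these data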
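Signal – calcium-sensitive Fluo-8 signal, excitation 470-495, emission 515-575 nm · System – RD-HGA16 (CHO) cells co-expressing Gα16 and hTAAR1 · Incubation – 17-24 h seeding, 75 min 37 °C dye, 30 min RT · Compound dosing – 3 µM single concentration · Repeats – no replicates (n 1)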
The depositor's hits bear a star; . = not tested or not shown; ! = not confirmed by another sample.

SMILES	V1aR counter	TAAR1 antagonist	OXTR potentiator	OXTR ag	TAAR1 agonist
Cc1cccc(OP(=O)(Oc2ccccc2)OC(c2ccccc2)C(F)(F)F)c1 (stereo unspecified)	1	51*	-8	-1	1
NCCc1ccc(S(N)(=O)=O)cc1	-1	-10	-16	-1	8
CCCCCn1c(N)c(C(=O)NCc2cccs2)c2nc3ccccc3nc21	0	-22	-6	1	20
O=C1NC(=O)N(CCc2ccc(F)cc2)C(=O)/C1=C/c1ccco1	2	-30	-26	3	12
COC(=O)C1=C(c2cccc3c2S(=O)(=O)c2ccccc2-3)C[C@@H]2CC[C@H]1N2C(=O)N1CCc2cc(OC)c(OC)cc2C1	-1	51*	-8	-1	17
CCOC(=O)C1CCCN(c2ccc([N+](=O)[O-])c3nonc23)C1 (stereo unspecified)	.	71*	.	.	225*
C[C@]12C[C@H](O)[C@@H](O)C[C@@H]1CC[C@@H]1[C@@H]2CC[C@]2(C)C(=O)CC[C@@H]12	.	51*	.	.	11
COc1ccccc1OP(=O)(Nc1cccnc1)Oc1ccccc1OC	2	60*	-1	-2	15
Cc1ccc(NP(=O)(Oc2ccccc2F)Oc2ccccc2F)cc1C	0	13	-5	2	13
CCN1/C(=C\C=C\C2=[N+](CC)c3ccccc3C2(C)C)C(C)(C)c2ccccc21	459*	.	-24	443*	.
O=P(Nc1ccccc1)(Nc1ccccc1)Oc1ccc(Cl)cc1	0	.	-8	0	.
Clc1ccc(COC(Cn2ccnc2)c2ccc(Cl)cc2Cl)c(Cl)c1 (stereo unspecified)	0	53*!	-4	1	19
Cc1cc(C)cc(N2C(=O)NC(=O)/C(=C\c3cccn3-c3ccccc3)C2=O)c1	0	47	-7	-2	43*
Cc1cccc(N2C(=O)NC(=O)/C(=C\c3cnc(-c4ccccc4)nc3)C2=O)c1	-1	-2	-5	-1	3
CC(C)OS(C)(=O)=O	0	9	2	1	2
NCCc1ccccc1	0	81*	-1	1	92*
Cc1ccc(/C=C2/C(=O)NC(=O)N(CCc3ccc(F)cc3)C2=O)o1	3	28	-8	1	39*
COc1ccc2[nH]c(C)c(CCNCc3cccnc3)c2c1	2	-4	-4	1	10
CN[C@@H]1C[C@@H](c2ccc(Cl)c(Cl)c2)c2ccccc21	16	.	-4	28*	.
C[N+]12CCC(CC1)C(C#N)(N1CCOCC1)C2 (stereo unspecified)	1	-10	5	1	3
Nc1c(C(=O)NCCCc2ccccc2)c2nc3ccccc3nc2n1Cc1cccs1	0	-10	-7	0	37*
C/C=C1\NC(=O)[C@H](C)NC(=O)[C@@H](NC(=O)[C@H](Cc2ccc(O)cc2)NC(=O)[C@@H](NC(=O)/C(C)=C/C)C(C)C)[C@@H](C)OC(=O)[C@H](CCCc2ccc(O)cc2)NC(=O)[C@@H](CCC(=O)O)NC1=O	.	-12	.	.	2
COC(=O)C1=C(c2c(C)noc2C)C[C@@H]2CC[C@H]1N2C(=O)NCCOc1ccccc1Cl	0	-1	-2	0	14
Cc1cccc(NP(=O)(Oc2ccccc2F)Oc2ccccc2F)c1	0	53*	-3	-1	4
Cn1cc(C(=O)OCC(=O)NC2CCCC2)c2ccccc21	1	-2	-2	1	2
Cc1[nH]c2ccc(OC(F)(F)F)cc2c1CCNCc1ccc(Cl)cc1	.	35	.	.	38*
CCOc1cccc(CNCCc2c(C)[nH]c3ccc(OC(F)(F)F)cc23)c1O	29*	49*	-10	39*	55*
CCOCCCn1c(N)c(C(=O)Nc2sc3c(c2C(=O)OC)CCCC3)c2nc3ccccc3nc21	0	64*	-6	0	21
